Assay results as given in ChEMBL document CHEMBL2016491, “Synthesis and structure-activity relationships of (aryloxy)quinazoline ureas as novel, potent, and selective vascular endothelial growth factor receptor-2 inhibitors” (J Med Chem, 2012).

How the values were obtained:
[1] = tested on: MCF7; test: Antiproliferative activity against human MCF7 cells at 10 uM after 72 hrs by MTS assay; type: functional; conditions: MCF7, 72 h
[2] = tested on: PC-3; test: Antiproliferative activity against human PC3 cells at 10 uM after 72 hrs by MTS assay; type: functional; conditions: PC-3, 72 h
[3] = tested on: HT-29; test: Antiproliferative activity against human HT-29 cells at 10 uM after 72 hrs by MTS assay; type: functional; conditions: HT-29, 72 h
Summary of the method: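 Single-concentration test at 10 μM, with compound in <0.1% DMSO. Cells were plated at 3000/well in triplicate, given a 24 h pre-incubation, then treated for 72 h at 37 °C, 5% CO2. Growth inhibition (%) was read by MTS. HT29 was grown in DMEM + Glutamax-I with 10% FBS. Mean of at least three independent experiments.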

[4] = Solubility of the compound; type: physicochemical
[5] = target: Vascular endothelial growth factor receptor 2 (Homo sapiens, UniProt P35968); test: Inhibition of recombinant human VEGFR-2 using poly(Glu4/Tyr) and [gamma32P]ATP as substrate after 1 hr by scintillation counting
Chain of Vascular endothelial growth factor receptor 2 (P35968 whole entry): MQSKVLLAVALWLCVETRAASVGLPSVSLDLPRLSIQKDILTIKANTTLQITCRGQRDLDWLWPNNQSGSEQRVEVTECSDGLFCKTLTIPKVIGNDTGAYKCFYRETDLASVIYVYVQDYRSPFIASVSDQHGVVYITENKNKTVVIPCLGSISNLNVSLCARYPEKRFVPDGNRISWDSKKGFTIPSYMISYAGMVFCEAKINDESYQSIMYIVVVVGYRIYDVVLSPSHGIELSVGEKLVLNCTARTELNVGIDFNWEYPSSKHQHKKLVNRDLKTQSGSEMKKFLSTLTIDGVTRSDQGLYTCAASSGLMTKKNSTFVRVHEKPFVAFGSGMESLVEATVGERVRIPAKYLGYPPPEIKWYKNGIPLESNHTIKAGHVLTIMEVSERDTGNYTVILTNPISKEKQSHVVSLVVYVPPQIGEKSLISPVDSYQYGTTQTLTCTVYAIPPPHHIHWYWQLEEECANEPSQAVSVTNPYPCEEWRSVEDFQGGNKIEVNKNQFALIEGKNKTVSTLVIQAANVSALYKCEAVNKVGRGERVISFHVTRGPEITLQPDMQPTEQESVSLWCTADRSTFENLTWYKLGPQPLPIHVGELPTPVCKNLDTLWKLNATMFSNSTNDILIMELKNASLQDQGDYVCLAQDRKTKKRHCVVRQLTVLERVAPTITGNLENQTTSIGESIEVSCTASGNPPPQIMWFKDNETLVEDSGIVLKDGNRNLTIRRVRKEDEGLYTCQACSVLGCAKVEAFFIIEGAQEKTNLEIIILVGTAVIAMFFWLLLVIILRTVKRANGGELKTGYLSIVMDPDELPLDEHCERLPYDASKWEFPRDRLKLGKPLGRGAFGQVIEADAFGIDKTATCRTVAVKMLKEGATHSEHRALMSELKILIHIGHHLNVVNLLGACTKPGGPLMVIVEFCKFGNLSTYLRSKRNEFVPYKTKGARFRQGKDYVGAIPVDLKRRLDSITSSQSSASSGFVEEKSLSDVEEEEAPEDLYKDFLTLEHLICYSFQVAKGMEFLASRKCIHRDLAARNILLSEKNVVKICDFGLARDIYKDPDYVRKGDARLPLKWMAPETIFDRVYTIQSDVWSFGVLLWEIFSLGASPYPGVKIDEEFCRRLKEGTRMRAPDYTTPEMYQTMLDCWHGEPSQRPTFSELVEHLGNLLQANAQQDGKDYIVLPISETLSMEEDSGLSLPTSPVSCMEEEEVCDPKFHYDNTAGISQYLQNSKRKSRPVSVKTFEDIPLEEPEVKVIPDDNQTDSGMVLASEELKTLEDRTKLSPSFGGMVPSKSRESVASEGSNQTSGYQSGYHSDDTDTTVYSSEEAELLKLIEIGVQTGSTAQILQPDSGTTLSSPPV

[6] = target: Epidermal growth factor receptor (Homo sapiens, UniProt P00533); test: Inhibition of human EGFR expressed in human A431 cells using poly(Glu4/Tyr) and [gamma32P]ATP as substrate after 1 hr by scintillation counting; design: species or system A-431
Chain of Epidermal growth factor receptor (P00533 whole entry): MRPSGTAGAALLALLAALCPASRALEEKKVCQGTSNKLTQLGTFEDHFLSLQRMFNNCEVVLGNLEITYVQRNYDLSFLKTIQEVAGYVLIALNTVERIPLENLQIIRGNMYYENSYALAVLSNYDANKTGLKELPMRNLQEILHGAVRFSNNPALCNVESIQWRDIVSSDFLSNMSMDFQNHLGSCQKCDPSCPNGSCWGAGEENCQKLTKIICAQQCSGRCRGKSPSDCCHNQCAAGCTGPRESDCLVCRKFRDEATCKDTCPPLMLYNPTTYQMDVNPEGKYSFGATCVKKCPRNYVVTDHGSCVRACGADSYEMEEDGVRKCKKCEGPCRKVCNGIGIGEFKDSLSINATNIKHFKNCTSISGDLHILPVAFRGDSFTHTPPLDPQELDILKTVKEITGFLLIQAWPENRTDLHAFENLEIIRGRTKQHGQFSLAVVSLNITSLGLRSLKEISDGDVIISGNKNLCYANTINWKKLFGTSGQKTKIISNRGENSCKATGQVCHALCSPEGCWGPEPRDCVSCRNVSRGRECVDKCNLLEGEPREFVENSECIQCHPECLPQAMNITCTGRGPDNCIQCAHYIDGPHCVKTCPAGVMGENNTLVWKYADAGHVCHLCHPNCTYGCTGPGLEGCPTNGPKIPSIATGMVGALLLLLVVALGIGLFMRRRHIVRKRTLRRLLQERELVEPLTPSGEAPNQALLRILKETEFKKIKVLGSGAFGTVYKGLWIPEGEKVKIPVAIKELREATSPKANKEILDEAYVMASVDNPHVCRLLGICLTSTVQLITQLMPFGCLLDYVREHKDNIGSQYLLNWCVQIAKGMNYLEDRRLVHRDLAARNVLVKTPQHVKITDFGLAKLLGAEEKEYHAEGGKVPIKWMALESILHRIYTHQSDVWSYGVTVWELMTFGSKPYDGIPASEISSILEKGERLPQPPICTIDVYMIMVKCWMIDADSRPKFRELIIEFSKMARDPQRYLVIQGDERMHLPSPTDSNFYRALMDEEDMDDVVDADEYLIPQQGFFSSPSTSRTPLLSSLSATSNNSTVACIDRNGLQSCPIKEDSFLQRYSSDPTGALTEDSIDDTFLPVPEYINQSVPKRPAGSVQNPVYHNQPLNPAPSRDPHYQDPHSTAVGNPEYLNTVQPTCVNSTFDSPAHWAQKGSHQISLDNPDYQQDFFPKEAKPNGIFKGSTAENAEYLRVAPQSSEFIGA

[7] = tested on: HT-29; test: Antiproliferative activity against human HT-29 cells after 72 hrs by MTS assay; conditions: HT-29, 72 h
[8] = tested on: MCF7; test: Antiproliferative activity against human MCF7 cells after 72 hrs by MTS assay; conditions: MCF7, 72 h

| solubility [4] | IC50 [5] | IC50 [6] | IC50 [7] | IC50 [8] | SMILES | inhibition at 10 µM [1] | inhibition at 10 µM [2] | inhibition at 10 µM [3] |
| --- | --- | --- | --- | --- | --- | --- | --- | --- |
| Insoluble | – | – | – | – | COc1cc2ncnc(Oc3ccc(NC(=O)Nc4ccccc4)cc3)c2cc1OC | 12% | 23% | 10% |
| Insoluble | – | – | – | – | COc1cc2ncnc(Oc3cccc(NC(=O)Nc4ccccc4)c3)c2cc1OC | – | – | – |
| Insoluble | – | – | – | – | COc1ccc(NC(=O)Nc2cccc(Oc3ncnc4cc(OC)c(OC)cc34)c2)cc1 | – | – | – |
| – | – | – | – | – | COc1cc2ncnc(Nc3ccc(Br)cc3F)c2cc1OC | 31% | 1% | 0% |
| Insoluble | 9.8 µM | – | – | – | COc1cc2ncnc(Oc3ccc(F)c(Cl)c3)c2cc1OC | 0% | 5% | 0% |
| – | – | – | – | – | COC(=O)Nc1ccc(Nc2ncnc3cc(OC)c(OC)cc23)cc1 | 27% | 2% | 10% |
| Insoluble | – | – | – | – | COC(=O)Nc1ccc(Oc2ncnc3cc(OC)c(OC)cc23)cc1 | – | – | – |
| – | – | – | – | – | CCOC(=O)Nc1ccc(Nc2ncnc3cc(OC)c(OC)cc23)cc1 | 6% | 12% | 16% |
| Insoluble | – | – | – | – | CCOC(=O)Nc1ccc(Oc2ncnc3cc(OC)c(OC)cc23)cc1 | – | – | – |
| Insoluble | – | – | – | – | CCCCNC(=O)Nc1ccc(Oc2ncnc3cc(OC)c(OC)cc23)cc1 | – | – | – |
| Insoluble | – | – | – | – | COc1cc2ncnc(Oc3ccc(NC(=O)Nc4ccc(Br)cc4)cc3)c2cc1OC | – | – | – |
| Insoluble | – | – | – | – | COc1cc2ncnc(Oc3ccc(NC(=O)Nc4ccc(F)cc4F)cc3)c2cc1OC | – | – | – |
| Insoluble | – | – | – | – | COc1cc2ncnc(Oc3ccc(NC(=O)Nc4ccc(F)c(Cl)c4)cc3)c2cc1OC | – | – | – |
| Insoluble | – | – | – | – | COc1cc2ncnc(Oc3ccc(NC(=O)Nc4ccc5ccccc5c4)cc3)c2cc1OC | – | – | – |
| Insoluble | – | – | – | – | COc1ccc(NC(=O)Nc2ccc(Oc3ncnc4cc(OC)c(OC)cc34)cc2)cc1 | 0% | 12% | 9% |
| – | 4.65 µM | > 10 µM | – | – | CCNC(=O)Nc1ccc(Nc2ncnc3cc(OC)c(OC)cc23)cc1 | 6% | 0% | 0% |
| – | – | > 10 µM | – | – | CCC(=O)Nc1ccc(Nc2ncnc3cc(OC)c(OC)cc23)cc1 | – | – | – |
| – | 4 µM | – | – | – | CCCC(=O)Nc1ccc(Nc2ncnc3cc(OC)c(OC)cc23)cc1C | 5% | 0% | 0% |
| – | – | – | – | – | COC(=O)Nc1ccc(Nc2ncnc3cc(OC)c(OC)cc23)cc1Cl | 0% | 19% | 22% |
| – | – | – | – | – | CCCOC(=O)Nc1ccc(Nc2ncnc3cc(OC)c(OC)cc23)cc1C | 0% | 6% | 18% |
| – | – | – | – | – | CCCCOC(=O)Nc1ccc(Nc2ncnc3cc(OC)c(OC)cc23)cc1C | 33% | 4% | 13% |
| – | – | 5.8 µM | – | – | COc1cc2ncnc(Nc3ccc(NC(=O)OC(C)C)c(C)c3)c2cc1OC | – | – | – |
| – | 5.8 µM | > 10 µM | – | – | CCCCNC(=O)Nc1ccc(Nc2ncnc3cc(OC)c(OC)cc23)cc1 | 26% | 14% | 16% |
| – | – | > 10 µM | – | – | COc1cccc(NC(=O)Nc2ccc(Nc3ncnc4cc(OC)c(OC)cc34)cc2)c1 | – | – | – |
| – | 6.9 µM | 9.9 µM | 5.9 µM | – | CCN(CC)CCOc1cc2ncnc(Nc3ccc(F)c(Cl)c3)c2cc1OC | 26% | 36% | – |

| solubility [4] | IC50 [5] | IC50 [6] | IC50 [7] | IC50 [8] | SMILES | inhibition at 10 µM [1] | inhibition at 10 µM [2] | inhibition at 10 µM [3] |
| --- | --- | --- | --- | --- | --- | --- | --- | --- |
| – | 1 µM | > 10 µM | 7.5 µM | – | CCN(CC)CCOc1cc2ncnc(Nc3ccc(Br)cc3F)c2cc1OC | 10% | 16% | – |
| – | 6.45 µM | 9.45 µM | 2.55 µM | 9.6 µM | CCN(CC)CCOc1cc2ncnc(Nc3ccc(C)c(Br)c3)c2cc1OC | – | 36% | – |
| – | 5.2 µM | > 10 µM | – | – | CCN(CC)CCOc1cc2ncnc(Nc3ccc(NC(=O)OC)c(Cl)c3)c2cc1OC | 0% | 0% | 38% |
| – | 3.35 µM | – | 5.45 µM | – | CCOC(=O)Nc1ccc(Nc2ncnc3cc(OCCN(CC)CC)c(OC)cc23)cc1Cl | 0% | 0% | – |
| – | 6.95 µM | > 10 µM | – | – | CCN(CC)CCOc1cc2ncnc(Nc3ccc(NC(=O)OC)c(C)c3)c2cc1OC | 0% | 0% | 1% |
| – | – | – | – | – | CCOC(=O)Nc1ccc(Nc2ncnc3cc(OCCN(CC)CC)c(OC)cc23)cc1C | 0% | 0% | 11% |
| – | 6.6 µM | > 10 µM | – | – | CCNC(=O)Nc1ccc(Nc2ncnc3cc(OCCN(CC)CC)c(OC)cc23)cc1 | 0% | 0% | 0% |
| – | 7.45 µM | 9.1 µM | – | – | CCN(CC)CCOc1cc2c(Nc3ccc(Br)cc3F)ncnc2cc1OC | 0% | 0% | 35% |
| – | – | – | – | – | CCOC(=O)Nc1ccc(Nc2ncnc3cc(OC)c(OCCN(CC)CC)cc23)cc1C | 0% | 0% | 36% |
| – | 5.3 µM | > 10 µM | 3.6 µM | 7.7 µM | CCCCOc1cc2c(Nc3ccc(Br)cc3F)ncnc2cc1OCCN(CC)CC | – | 31% | – |
| – | 7.4 µM | > 10 µM | 2.55 µM | – | CCCCOc1cc2c(Nc3ccc(NC(=O)OC)c(Cl)c3)ncnc2cc1OCCN(CC)CC | 33% | 11% | – |
| – | – | 9.15 µM | 2.5 µM | 7.1 µM | CCCCOc1cc2c(Nc3ccc(NC(=O)OCC)c(Cl)c3)ncnc2cc1OCCN(CC)CC | – | 40% | – |
| – | 9.4 µM | > 10 µM | 6.15 µM | – | CCCCOc1cc2c(Nc3ccc(NC(=O)OC)c(C)c3)ncnc2cc1OCCN(CC)CC | 0% | 0% | – |
| – | – | – | 5.8 µM | – | CCCCOc1cc2c(Nc3ccc(NC(=O)OCC)c(C)c3)ncnc2cc1OCCN(CC)CC | 0% | 0% | – |
| Insoluble | – | – | – | – | COc1cc2ncnc(Oc3cccc(NC(C)=O)c3)c2cc1OC | – | – | – |
| Insoluble | – | > 10 µM | – | – | COc1cccc(NC(=O)Nc2ccc(Oc3ncnc4cc(OC)c(OC)cc34)cc2)c1 | – | – | – |
| Insoluble | 0.006 µM | > 10 µM | 9.1 µM | 9.8 µM | COc1cc2ncnc(Oc3ccc(NC(=O)Nc4cccc(Br)c4)cc3)c2cc1OC | – | 35% | – |
| Insoluble | 0.04 µM | > 10 µM | – | – | COc1cc2ncnc(Oc3ccc(NC(=O)Nc4ccc(Br)cc4)c(C)c3)c2cc1OC | 3% | 7% | 2% |
| Insoluble | 0.004 µM | > 10 µM | – | – | COc1cc2ncnc(Oc3ccc(NC(=O)Nc4cccc(Br)c4)c(C)c3)c2cc1OC | 30% | 25% | 36% |
| Insoluble | – | > 10 µM | – | – | COc1cc2ncnc(Oc3ccc(NC(=O)Nc4ccc(F)c(Cl)c4)c(C)c3)c2cc1OC | – | – | – |
| Insoluble | – | > 10 µM | – | – | COc1cc2ncnc(Oc3ccc(NC(=O)Nc4ccc5ccccc5c4)c(C)c3)c2cc1OC | – | – | – |
| Insoluble | – | – | – | – | COc1cc2ncnc(Oc3ccc(NC(=O)NC4CCCCC4)cc3)c2cc1OC | – | – | – |
| – | 0.8 µM | 3.6 µM | – | – | COc1cc2ncnc(Nc3ccc(Br)cc3)c2cc1OC | 42% | 37% | 2% |
| – | 7 µM | 4.3 µM | – | – | COc1cc2ncnc(Nc3ccccc3)c2cc1OC | 7% | 9% | 0% |
